“Also recorded” adds a separate entry of the source. Where two headings read alike, the source gives them in different places.
How the values were obtained:
[1] = tested on: mice with chronic constriction injury (CCI) of the sciatic nerve; conditions: cited from earlier work; for Reversal of neuropathic pain following CCI in mice: via an A3AR-mediated mechanism
[2] = tested on: mice with chronic constriction injury (CCI) of the sciatic nerve; experiment: CCI model of neuropathic pain; format: in vivo, mouse; conditions: for Effect on Paw Withdrawal Thresholds (PWT) in contralateral paws: data not shown; for Time of maximal effect on mechano-allodynia: i.p. 3 µmol/kg on D7 after CCI; for Reversal of mechano-allodynia after CCI: i.p. 3 µmol/kg on day 7 (D7) after CCI, mouse
In short: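 Male CD-1 mice (25–30 g), housed 4–5 per cage with a 12 h light/dark cycle. CCI of the left sciatic nerve (Bennett model) under isoflurane (3% induction, 2% maintenance in 100% O2); wound closed with a muscle suture and skin clip. Test compound or vehicle (5% DMSO in saline) given i.p. at 3 µmol/kg on D7, at peak mechano-allodynia. Experimenters blinded; mean ± SEM.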

[3] = tested on: A3AR−/− mice with CCI of the sciatic nerve; experiment: CCI model of neuropathic pain in A3AR knockout mice; format: in vivo, mouse; conditions: i.p. 3 µmol/kg, male A3AR knock-out mice
mA3AR = target: T1, mA3AR (Mus musculus, UniProt Q61618); experiment: Radioligand binding at mA3AR
T1 sequence (Q61618 1-319): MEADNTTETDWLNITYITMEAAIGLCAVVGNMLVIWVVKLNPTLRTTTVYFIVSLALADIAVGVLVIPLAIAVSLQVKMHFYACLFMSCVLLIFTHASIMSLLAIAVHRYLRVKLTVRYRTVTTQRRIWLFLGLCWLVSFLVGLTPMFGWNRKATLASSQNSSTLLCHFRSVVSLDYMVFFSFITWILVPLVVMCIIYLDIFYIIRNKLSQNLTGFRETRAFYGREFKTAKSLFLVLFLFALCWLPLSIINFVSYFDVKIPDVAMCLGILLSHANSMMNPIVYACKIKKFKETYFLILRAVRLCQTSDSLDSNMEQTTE

mA1AR = target: T2, mA1AR (Mus musculus, UniProt Q60612); format: cell-based; conditions: tested up to 10 µM
T2 sequence (Q60612 1-326): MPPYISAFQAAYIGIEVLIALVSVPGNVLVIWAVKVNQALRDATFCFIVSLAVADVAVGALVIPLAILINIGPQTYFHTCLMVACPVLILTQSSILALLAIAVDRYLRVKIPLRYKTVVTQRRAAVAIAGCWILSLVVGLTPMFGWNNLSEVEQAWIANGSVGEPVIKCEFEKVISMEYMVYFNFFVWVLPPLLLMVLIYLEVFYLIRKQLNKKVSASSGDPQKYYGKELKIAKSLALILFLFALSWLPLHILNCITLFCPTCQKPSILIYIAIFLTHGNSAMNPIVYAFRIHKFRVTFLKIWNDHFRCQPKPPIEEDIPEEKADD

hA3AR = target: T3, hA3AR (Homo sapiens, UniProt P0DMS8); experiment: Radioligand binding at hA3AR
T3 sequence (P0DMS8 1-318): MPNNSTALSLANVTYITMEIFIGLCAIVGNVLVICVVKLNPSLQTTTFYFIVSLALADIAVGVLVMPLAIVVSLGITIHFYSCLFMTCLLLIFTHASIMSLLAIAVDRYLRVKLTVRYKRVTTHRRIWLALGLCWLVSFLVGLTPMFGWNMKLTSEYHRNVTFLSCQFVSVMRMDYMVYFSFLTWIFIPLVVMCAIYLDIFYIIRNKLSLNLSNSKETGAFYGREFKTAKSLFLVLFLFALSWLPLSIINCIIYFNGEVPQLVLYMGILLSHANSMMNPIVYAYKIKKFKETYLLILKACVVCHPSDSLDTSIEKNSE

Structure (SMILES) | Effect on Paw Withdrawal Thresholds (PWT) in contralateral paws [1] | Reversal of neuropathic pain following CCI in mice [1] | Effect on Paw Withdrawal Thresholds (PWT) in contralateral paws [2] | Time of maximal effect on mechano-allodynia [2] | Reversal of mechano-allodynia after CCI [2] | Anti-allodynic effect in A3AR−/− mice [3] | further results
CNC(=O)[C@H]1O[C@@H](n2cnc3c(NCc4cccc(I)c4)ncnc32)[C@H](O)[C@@H]1O [1a, N^6-(3-iodobenzyl)adenosine-5'-N-methyluronamide] | lacked effect | reverse the development of neuropathic pain | – | – | – | – | –
CNC(=O)[C@H]1O[C@@H](n2cnc3c(NCc4cccc(I)c4)nc(Cl)nc32)[C@H](O)[C@@H]1O [1b, 2-Chloro-N^6-(3-iodobenzyl)adenosine-5'-N-methyluronamide] | lacked effect | reverse the development of neuropathic pain | – | – | – | – | –
CNC(=O)[C@@]12C[C@@H]1[C@@H](n1cnc3c(NCc4cccc(Cl)c4)nc(C#Cc4ccc(S(=O)(=O)O)cc4)nc31)[C@H](O)[C@@H]2O [Compound 6, 4-((6-(3-Chlorobenzylamino)-9-((1S,2R,3S,4R,5S)-3,4-dihydroxy-5-(methylcarbamoyl)bicyclo[3.1.0]hexan-2-yl)-9H-purin-2-yl)ethynyl)benzenesulfonic acid] | – | – | lacked effect | ≤ 1 h | reversed mechano-allodynia | significantly but not completely abrogated; also recorded: retained the ability to produce a small protective effect | –
CNC(=O)[C@@]12C[C@@H]1[C@@H](n1cnc3c(NCc4cccc(Cl)c4)nc(C#Cc4cccc(S(=O)(=O)O)c4)nc31)[C@H](O)[C@@H]2O [Compound 7, 3-((6-(3-Chlorobenzylamino)-9-((1S,2R,3S,4R,5S)-3,4-dihydroxy-5-(methylcarbamoyl)bicyclo[3.1.0]hexan-2-yl)-9H-purin-2-yl)ethynyl)benzenesulfonic acid] | – | – | lacked effect | ≤ 1 h | reversed mechano-allodynia | completely lost; also recorded: completely eliminated | A3AR selectivity in comparison to the A1AR and A2AAR (mA3AR): > 1000 fold; Functional activity at the mA1AR (mA1AR): completely inactive up to 10 µM; A3AR selectivity in comparison to the A1AR and A2AAR (hA3AR): > 10,000 fold
CCCOC(=O)c1c(-c2ccccc2)nc(CC)c(C(=O)SCC)c1CCC [compound 45, 5-propyl-2-ethyl-4-propyl-3-(ethylsulfanylcarbonyl)-6-phenylpyridine-5-carboxylate, reference compound] | – | – | – | – | – | – | Effect of antagonist on the anti-allodynic actions of systemic agonist 7 ([2]; 45 intrathecal 3 nmol, 7 at 3 µmol/kg): had no effect; also recorded: did not block the effects of systemic 7; Blocking of the anti-allodynic effects of A3AR agonist 1a ([1]; antagonist administered systemically, identical CCI model): completely effective
